High-throughput results as filed in PubChem.
SENP8 block-1 = inhibitors of human SENP8 protease. purified SENP8, Z-RLRGG-aminoluciferin cleavage, luminescence. Q96LD8. AID 2540. 1.2% of 330,000 active. inhibition, % at 10 µM; in the data active = inhibition above about 50%
SENP7 inh = inhibitors of human SENP7 protease | Q9BQF6 | recombinant SENP7, Z-RLRGG-aminoluciferin luminescence, 40 min | inhibition, % at 5 µM | 1.5% of 330,000 active;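 active = inhibition above about 50% at the single test dose, limit read from the data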;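 note: plate controls were DMSO with enzyme for no effect and no enzyme buffer wells for full effect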
SENP8 block-2 = blocks human SENP8 cleavage of Nedd8 substrate | Q96LD8 | recombinant SENP8, Nedd8 substrate fluorescence | inhibition, % at 20 µM | 0.64% of 360,000 active; in the data active = inhibition mostly above about 40%, no sharp cut-off; inactive = mostly below about 27%
UCH37 DUB inh = inhibitors of human deubiquitinating enzyme UCH37 | purified proteasome/UCH37, Ub-AMC cleavage fluorescence | inhibition, % (concentration not given with the values) | 0.33% of 330,000 active;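 active = mean inhibition over replicate wells above about 20%, limit read from the data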;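 note: 0% = compound-free wells with enzyme and 100% = wells lacking proteasome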
Target sequence (Q9Y5K5 whole entry, looked up): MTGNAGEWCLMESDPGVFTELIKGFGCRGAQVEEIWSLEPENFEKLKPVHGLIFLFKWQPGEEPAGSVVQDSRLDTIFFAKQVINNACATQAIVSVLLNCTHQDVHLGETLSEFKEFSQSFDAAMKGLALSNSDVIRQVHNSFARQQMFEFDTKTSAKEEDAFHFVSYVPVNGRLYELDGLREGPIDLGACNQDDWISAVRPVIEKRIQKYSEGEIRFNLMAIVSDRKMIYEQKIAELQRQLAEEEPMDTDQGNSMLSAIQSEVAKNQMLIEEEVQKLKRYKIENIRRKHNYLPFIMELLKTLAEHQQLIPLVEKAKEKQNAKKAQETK
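Material: Human UCH37 enzyme supplied as purified proteasome complex | Schedule: 30 min compound-proteasome preincubation then 25 min substrate reaction, room temperature | Detection: AMC fluorescence from Ub-AMC cleavage, excitation 355 nm, emission 460 nm | Benchmarks: Wells without proteasome as full block, compound-free enzyme plus substrate as uninhibited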
SENP6 inh = SENP6 protease inhibition. Q9GZR1. Recombinant SENP6 catalytic domain, aminoluciferin luminescence. inhibition, % at 10 µM. 1.8% of 330,000 active. AID 2599;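 active = inhibition above about 50% at the single tested dose, limit read from the data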;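 note: plate controls were DMSO wells with enzyme for no effect and DMSO wells lacking enzyme for full effect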
SENP1 inh = SENP1 (human) catalytic domain inhibition; inhibition, % at 10 µM; AID 624204; recombinant SENP1 catalytic domain, CyPet-SUMO1-YPet FRET cleavage; Q9P0U3; 0.21% of 360,000 active;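 active = inhibition at least 30% at 10 µM, raw YFP signal under a set limit, fluorescence ratio 0.5 to 1.5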;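 note: 0% = enzyme with DMSO and 100% = no enzyme wells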
Target sequence (Q9P0U3 419-644 limits assumed): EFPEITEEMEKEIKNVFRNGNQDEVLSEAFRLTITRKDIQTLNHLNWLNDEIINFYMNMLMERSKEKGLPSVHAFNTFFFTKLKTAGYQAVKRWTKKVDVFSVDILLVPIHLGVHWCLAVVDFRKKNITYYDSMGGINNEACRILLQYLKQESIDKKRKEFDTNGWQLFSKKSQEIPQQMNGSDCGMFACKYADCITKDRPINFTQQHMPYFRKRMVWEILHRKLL
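Test system: human SENP1 catalytic domain; medium: Tris pH 8 buffer plus EDTA, NaCl, BME, BSA, NP40, catalase; incubation: 50 min reaction at room temperature; technique: FRET, CFP and YFP emission; controls: no-enzyme low control and enzyme-plus-DMSO high control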
SENP8 conf = human SENP8 inhibition, confirmed. shares compounds with SENP7 inh. Recombinant SENP8, Z-RLRGG-aminoluciferin luminescence, 60 min. inhibition, % at 12.5 µM. 40% of 6,200 active. AID 488912;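 active = mean inhibition across replicates above about 50%, limit read from the data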
SENP6 conf = confirmation of human SENP6 protease inhibitors. shares compounds with SENP7 inh. recombinant SENP6, Z-RLRGG-aminoluciferin luminescence. inhibition, % at 12.5 µM. 58% of 6,200 active. AID 488915
SENP7 conf = confirmation of human SENP7 protease inhibitors. shares compounds with SENP7 inh. AID 488917. inhibition, % at 12.5 µM. recombinant SENP7, Z-RLRGG-aminoluciferin luminescence, 40 min. 69% of 6,200 active
Casp3 SENP sel = caspase-3 inhibition (SENP selectivity assay). inhibition, % at 12.5 µM. AID 488918. 60% of 6,200 active. purified caspase-3, Z-DEVD-aminoluciferin luminescence, 60 min. shares compounds with SENP7 inh;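 active = mean inhibition above about 50%, limit read from the data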;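 note: plate controls were enzyme with DMSO for no effect and wells without caspase-3 for full effect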
SENP luc ctr = counter-screen for SENP inhibitors: luminescence interference | shares compounds with SENP7 inh | Pre-incubated SENP8/Z-RLRGG-aminoluciferin, luciferase luminescence interference | inhibition, % at 12.5 µM | 39% of 6,200 active;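 active = mean inhibition above about 50% when retested at one dose, limit read from the data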;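 note: plate controls were DMSO wells with completed reaction for no effect and substrate without enzyme for full effect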
Numbers without * were called inactive; i = inactive; · = not tested or not shown. This is a sample that favours compounds with a hit; in the whole collection about 2.6% have one here.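 Rule for the calls, unless noted: active = mean inhibition above about 50% in the one-dose retest (limit read from the data); inactive = the rest.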

SMILES | SENP8 block-1 | SENP7 inh | SENP8 block-2 | UCH37 DUB inh | SENP6 inh | SENP1 inh | SENP8 conf | SENP6 conf | SENP7 conf | Casp3 SENP sel | SENP luc ctr
Cc1cc2nc(-c3ccc[nH]c3=O)[nH]c2cc1C | 92* | 97* | -286 | i | 95* | -73 | 96* | 97* | 102* | 98* | 82*
O=C(NCc1cccnc1)c1cc(-c2ccccc2)on1 | -13 | 4 | 13 | -1 | -9 | 3 | · | · | · | · | ·
COc1ccc(N2CCN(C(=S)Nc3cc(C)ccc3C)CC2)cc1 | 9 | 81* | 11 | -1 | -11 | 3 | -2 | 2 | 9 | 4 | 0
Cc1c(N/C=C/C(=O)C(F)(F)F)c(=O)n(-c2ccccc2)n1C | 1 | 6 | 10 | 8 | 13 | -1 | · | · | · | · | ·
Clc1ccccc1/C=C/c1nc(-c2ccccn2)no1 | 95* | 100* | 14 | · | 96* | 5 | 99* | 100* | 103* | 98* | 74*
COc1cc(C(=O)Nc2nc3ccccc3[nH]2)cc(OC)c1OC | 2 | 4 | -2 | 1 | -9 | 0 | · | · | · | · | ·
O=[N+]([O-])c1ccc(O)c(/C=N/Nc2ccccc2Cl)c1 | 36 | 50* | 29 | · | 50* | 18 | 6 | 12 | 23 | 20 | 18
C/C(=N/NC(=O)c1cccs1)c1cccs1 | 15 | 62* | -12 | · | 33 | 1 | 25 | 25 | 70* | 63* | 32
Cn1c(/C(C#N)=C/c2ccc(O)cc2)nc2ccccc21 | 23 | 12 | -411 | 5 | 53* | -46 | 50* | 41 | 65* | · | 16
CCCC(=O)c1cc(F)c(N2CCN(S(=O)(=O)c3ccccc3)CC2)cc1C | -5 | 7 | 12 | 0 | -10 | 0 | · | · | · | · | ·
O=C(O)c1cccc(N/N=C/c2cccs2)c1 | 97* | 100* | -10 | · | 100* | -8 | 100* | 100* | 104* | 98* | 99*
NNc1nc2c(-c3ccc(Cl)cc3)nnn2c2ccccc12 | 48 | 45 | -479 | -20 | 85* | -40 | -17 | -11 | -5 | 2 | -4
CCOc1ccc2nc(NC(=O)c3ccc(C)o3)sc2c1 | 94* | 98* | -428 | -23 | 96* | -4 | 3 | 95* | 102* | 91* | 10
CCOC(=O)c1c(N=CC2C(=O)CCCC2=O)sc(C)c1C | · | · | · | 2 | · | · | · | · | · | · | ·
C=CCOc1ccc(C=Nn2cncn2)cc1OC | · | · | · | 1 | · | · | · | · | · | · | ·
CSc1nsc(/C=C/Nc2cccc(Cl)c2)c1C#N | 30 | 10 | -184 | -4 | 67* | -36 | -18 | -10 | -2 | 0 | -5
O=C1NC(=S)N/C1=C/c1cc2c(cc1[N+](=O)[O-])OCO2 | 75* | 26 | -106 | · | 64* | -20 | 13 | 63* | 24 | 4 | 0
O=C(/C=C/c1cc(Br)ccc1F)Nc1cccnc1 | -3 | 12 | 13 | 4 | 12 | 0 | · | · | · | · | ·
COC(=O)c1ccc(NC(=O)CON=C2CCCc3nonc32)cc1 | · | · | · | -3 | · | · | · | · | · | · | ·
COc1ccc([C@H]2Cc3cc(O)cc(O)c3C(=O)O2)cc1O | 88* | 90* | -121 | -1 | 95* | -6 | 89* | 88* | 98* | 90* | 91*
CN(C)C(=O)COC(=O)c1ccccc1Nc1ccc(SC(F)F)cc1 | 52* | 62* | -172 | -26 | -4 | 1 | 30 | 60* | 84* | 25 | 6
O=C(O)c1cc(N/N=C/c2ccc(OCc3ccccc3)cc2)ccc1Cl | 72* | 30 | -8 | · | 56* | -1 | 60* | 54* | 74* | 15 | 69*
O=C(O)c1ccc(N/N=C/c2cccc(F)c2)cc1 | 97* | 84* | -64 | · | 100* | -29 | 100* | 100* | 104* | 98* | 99*
Cc1ccc([N+](=O)[O-])cc1NC(=O)CCc1ccccc1 | 0 | -9 | 19 | 3 | 3 | 2 | · | · | · | · | ·
Cc1cc(C(=O)COC(=O)c2cccn2C)c(C)n1Cc1ccco1 | 64* | 67* | 4 | 2 | 67* | -1 | 81* | 80* | 94* | 68* | -3
SMILES | SENP8 block-1 | SENP7 inh | SENP8 block-2 | UCH37 DUB inh | SENP6 inh | SENP1 inh | SENP8 conf | SENP6 conf | SENP7 conf | Casp3 SENP sel | SENP luc ctr
CCOC(=O)c1cc2ccc(OC(=O)c3ccco3)cc2oc1=O | 36 | 63* | -308 | i | 56* | -20 | 55* | 61* | 87* | 89* | 56*
O=C(CCCN1C(=O)/C(=C/c2ccccc2)SC1=S)N1CCOCC1 | 23 | 21 | 15 | 8 | 43 | 2 | · | · | · | · | ·
COc1ccccc1OCCn1cc(C=NNC(=O)c2ccncc2)c2ccccc21 | · | · | · | 7 | · | · | · | · | · | · | ·
CCOc1ccc(C(=O)NCCc2ccccc2)cc1 | 52* | 56* | 14 | 1 | 64* | -1 | 59* | 60* | 82* | 80* | 34
O=C(C[n+]1ccccc1)NN=Cc1cccs1 | · | · | · | 3 | · | · | · | · | · | · | ·
Cc1ccccc1-c1nc2cc(N)ccc2o1 | 60* | 74* | -264 | -91 | 72* | -26 | 9 | 9 | -3 | 0 | 1
COc1ccc(C(=O)Nc2cc(Cl)ccc2OC(=O)c2ccc(OC)cc2)cc1 | 33 | 55* | 4 | 1 | 57* | 3 | 11 | 12 | 35 | 54* | 16
O=c1[nH]nc(-c2ccc(F)cc2)cc1-c1ccccc1 | · | · | -171 | -3 | · | 2 | · | · | · | · | ·
O=C(O)COc1ccccc1C=NNC(=O)CSc1nnc(SCc2ccc(Cl)cc2)s1 | · | · | · | 4 | · | · | · | · | · | · | ·
Cc1noc(C)c1C(=O)Nc1nc2ccc(Cl)cc2s1 | 95* | 94* | -48 | 4 | 96* | 1 | 92* | 96* | 101* | 93* | 66*
O=C(Nc1nc(=O)c2ccccc2s1)c1ccccc1 | 43 | 41 | 19 | 4 | 60* | -1 | 20 | 53* | 17 | 27 | 11
CCOC(=O)c1c(N=CC2C(=O)CCCC2=O)sc2c1CCCC2 | · | · | · | -9 | · | · | · | · | · | · | ·
Cc1nc2ccccc2c(=O)n1N=Cc1cn[nH]c1-c1ccccc1 | · | · | · | 7 | · | · | · | · | · | · | ·
COc1cccc(C=Nc2sc(Cc3ccccc3)c(C)c2C(N)=O)c1O | · | · | · | 2 | · | · | · | · | · | · | ·
Oc1c(C=NCc2ccncc2)sc2ccccc12 | 13 | 2 | · | 0 | 7 | · | · | · | · | · | ·
